HUVEC prolif 384: human endothelial cell proliferation inhibition; HUVEC proliferation, CellTiter-Glo luminescence, 72 h; active compounds read low; viability, % at 10 µM (by protocol); 1.1% of 86,000 active;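 active = viability at or below 30%; inactive = viability above 30%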;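 note: 100% = median luminescence of DMSO-only cell control wells on each plate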
Lung fibro prol: blocks proliferation of human lung fibroblasts; LL 47 human lung fibroblast viability, ATP luminescence; active compounds read low; viability, % at 10 µM; 1.1% of 85,000 active; AID 719;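 active = viability at or below 50% in the single dose screen; inactive = viability above 50%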;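 note: compound exposure lasted 72 h before the ATP readout; 100% = median luminescence of untreated cell-only wells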
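Material: human lung fibroblast line LL 47, low passage; Evaluation: viability percentage against median untreated-cell control; Buffer or medium: 15% FBS in IMEM; Incubation: 72 h compound exposure at 37 °C after overnight plating; Dosing: 0.1% DMSO in all compound wells; Measured by: CellTiter-Glo luminescence.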
HCT116 bCat-KO: beta-catenin-lacking colon tumor cell growth suppression | 1.5% of 140,000 active | AID 818 | viability, % at 10 µM | HCT116 beta-catenin knockout viability, CellTiter-Glo, 60 h; active compounds read low;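 active = viability at or under a set limit, the compound median less 4 SD, cut at about 6% in these data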;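 note: 0% = Hyamine 1622 control at 20 µM and 100% = untreated cell control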
PTEN del growth: suppresses growth of cells with PTEN deletion | HCT116 PTEN-null viability, CellTiter-Glo, 60 h; active compounds read low | viability, % at 10 µM | 1.2% of 140,000 active | AID 827;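 active = viability at or below a set limit, 4 SD under the median of all tested compounds, cut at about 3.7% in these data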;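 note: PTEN knockout HCT116 line with beta catenin targeted HCT116 as companion control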
H69AR growth 86K: blocks growth of human H69AR lung tumor cells | viability, % at 10 µM | H69AR lung tumor viability, ATP luminescence, 72 h; active compounds read low | 6% of 85,000 active | AID 598;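 active = viability at or below 40%; inactive = viability above 40%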;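 note: multidrug resistant small cell line overexpressing MRP-1 efflux transporter; 100% = mean luminescence of untreated control wells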
An asterisk follows results filed as active. The sample as a whole holds a higher share of hits than the screen did.

For O=C(CSc1nnc(Cc2cccs2)n1-c1ccccc1)NCc1ccc2c(c1)OCO2 the results were HUVEC prolif 384 103.4, HCT116 bCat-KO 90.2, PTEN del growth 95.8 and H69AR growth 86K 97.1.
`CC1(C)Cc2c(sc3c2c(=N)n(Cc2ccco2)c(=O)n3CC(=O)Nc2ccc(Cl)cc2)CO1` gave HUVEC prolif 384 77.9, Lung fibro prol 21.8* and H69AR growth 86K 88.4.
For O=C(CSc1nc(-c2ccco2)cc(C(F)(F)F)n1)NC1CCCC1 the results were HUVEC prolif 384 100.2, Lung fibro prol 94.0, HCT116 bCat-KO 94.5, PTEN del growth 90.6 and H69AR growth 86K 90.1.
For N=c1c(C(=O)NCc2ccccc2)cc2c(=O)n3ccccc3nc2n1Cc1ccco1 the results were HUVEC prolif 384 78.2, Lung fibro prol 80.9, HCT116 bCat-KO 11.4, PTEN del growth 15.9 and H69AR growth 86K 39.0*.
`COc1cccc(C2C=C(c3ccc(OC)cc3OC)Nc3nnnn32)c1` (stereo not drawn) gave HUVEC prolif 384 64.1, Lung fibro prol 62.3, HCT116 bCat-KO 10.4, PTEN del growth 9.3 and H69AR growth 86K 15.1*.
Screening Cc1cc(=O)[nH]c2ccc(Cl)cc12 returned HUVEC prolif 384 24.1*, Lung fibro prol 95.0, HCT116 bCat-KO 98.1, PTEN del growth 105.6 and H69AR growth 86K 86.2.
Screening CC1Cc2ccccc2N1C(=O)CSc1nc2c(c(=O)n(C)c(=O)n2C)n1Cc1ccc(F)cc1 (stereo not drawn) returned HUVEC prolif 384 50.0, Lung fibro prol 30.1* and H69AR growth 86K 11.4*.
`CN(C)CCNc1oc(COc2ccc(-c3ccccc3)cc2)nc1C#N` gave HUVEC prolif 384 39.7, Lung fibro prol 45.2*, HCT116 bCat-KO 87.7, PTEN del growth 75.4 and H69AR growth 86K 15.3*.
For O=C(CN1CCOCC1)N1CCN(S(=O)(=O)c2ccccc2)C1c1ccccc1 (stereo not drawn) the results were HUVEC prolif 384 98.4, Lung fibro prol 91.0, HCT116 bCat-KO 83.7, PTEN del growth 87.9 and H69AR growth 86K 61.1.
Screening CCOCC(=O)Nc1cccc(C(=O)OCC)c1 returned HUVEC prolif 384 97.1, Lung fibro prol 104.8, HCT116 bCat-KO 97.3, PTEN del growth 95.0 and H69AR growth 86K 20.8*.
Screening O=C(CC1N=C2c3ccccc3N=C(SCc3ccc(F)cc3)N2C1=O)NCc1ccco1 (stereo not drawn) returned HUVEC prolif 384 64.1, Lung fibro prol 92.9, HCT116 bCat-KO 79.3, PTEN del growth 77.0 and H69AR growth 86K 37.9*.
For Cc1ccc(OC(=O)c2oc3ccc(F)cc3c2C)c(C)c1 the results were HCT116 bCat-KO 14.0 and PTEN del growth 7.9.
Screening CCCOc1ccccc1C1CC(=O)NC2=C1C(=O)CCC2 (stereo not drawn) returned HUVEC prolif 384 66.2, Lung fibro prol 66.0, HCT116 bCat-KO 18.8, PTEN del growth 19.1 and H69AR growth 86K 85.6.
`CC(=O)Nc1ccc(SCC(=O)N(CCC#N)c2ccc(C)cc2)cc1` gave HUVEC prolif 384 98.8, Lung fibro prol 109.4, HCT116 bCat-KO 100.0, PTEN del growth 95.6 and H69AR growth 86K 32.9*.
Cc1cccc(C)c1NS(=O)(=O)c1ccc(NC(=O)c2ccc(Cl)c([N+](=O)[O-])c2)cc1 was read as HCT116 bCat-KO 1.9* and PTEN del growth 3.3*.
Screening O=S(=O)(c1ccc2nc(SCc3ccc(Cl)cc3)[nH]c2c1)N1CCOCC1 returned HCT116 bCat-KO 84.5 and PTEN del growth 79.4.
`COc1nnc(-c2ccc(N3CCOCC3)c(NC(=O)C3CCCCC3)c2)c2ccccc12` gave HCT116 bCat-KO 88.5 and PTEN del growth 91.2.
CC/C(=C\C1CCCCC1)C(NP(=O)(c1ccccc1)c1ccccc1)c1ccccc1 (stereo not drawn) was read as HCT116 bCat-KO 5.6* and PTEN del growth 3.9.
O=C(CC(Nc1ccc(Cl)cc1)C(=O)O)c1ccccc1 (stereo not drawn) was read as HUVEC prolif 384 61.5, Lung fibro prol 87.9, HCT116 bCat-KO 69.8, PTEN del growth 83.4 and H69AR growth 86K 103.9.
CCC(=O)N1CCc2cc(Br)cc(S(=O)(=O)N3CCCCCC3)c21 was read as HUVEC prolif 384 100.0, Lung fibro prol 104.3, HCT116 bCat-KO 85.7, PTEN del growth 78.8 and H69AR growth 86K 74.8.
Cc1ccc(-c2nnn(CC(=O)N(CC(=O)NC3CCCCC3)c3ccc(F)c(Cl)c3)n2)o1 was read as HUVEC prolif 384 36.5, Lung fibro prol 39.8*, HCT116 bCat-KO 41.7, PTEN del growth 41.3 and H69AR growth 86K 8.3*.
Screening CCN(CC)S(=O)(=O)c1cccc(C(=O)NC(Cc2c[nH]c3ccccc23)c2nnc3n2CCC3)c1 (stereo not drawn) returned HCT116 bCat-KO 79.2 and PTEN del growth 94.2.
COc1ccc(/C=C/c2ccncc2)c2ccccc12 was read as HUVEC prolif 384 68.8, Lung fibro prol 94.4, HCT116 bCat-KO 74.0, PTEN del growth 73.3 and H69AR growth 86K 13.8*.
CCC1CCCCN1c1nc(-c2ccncc2)nc2ccccc12 (stereo not drawn) was read as HUVEC prolif 384 43.4, Lung fibro prol 89.3, HCT116 bCat-KO 52.5, PTEN del growth 60.6 and H69AR growth 86K 16.7*.
`CC1=C(C(=O)N2CCOCC2)C(c2ccc(C)cc2)NC(=S)N1` (stereo not drawn) gave HCT116 bCat-KO 94.3 and PTEN del growth 103.7.
`COc1ccc2cc(CN(CC3COCCO3)S(=O)(=O)c3ccc(Cl)cc3)c(=O)[nH]c2c1` (stereo not drawn) gave HUVEC prolif 384 101.8, Lung fibro prol 107.5, HCT116 bCat-KO 20.3, PTEN del growth 27.0 and H69AR growth 86K 13.3*.
For CCCN(CC(=O)Nc1ccc(Cl)cc1Cl)C(=O)/C=C/c1cc(OC)ccc1OC the results were HCT116 bCat-KO 75.8 and PTEN del growth 78.9.
Cc1sc2c(=O)n3c(nc2c1C(=O)NCCCN1CCOCC1)CCCCC3 was read as HUVEC prolif 384 103.9, Lung fibro prol 100.8, HCT116 bCat-KO 107.3, PTEN del growth 1.5* and H69AR growth 86K 81.4.
For CN1CCN(c2ccc([N+](=O)[O-])cc2/C=N/NC(=O)c2cccc([N+](=O)[O-])c2)CC1 the results were HCT116 bCat-KO 5.3* and PTEN del growth 4.2.
Screening CCC(CC)C1C(C#N)=C(N)Oc2n[nH]c(-c3ccccc3)c21 (stereo not drawn) returned HUVEC prolif 384 70.9, Lung fibro prol 75.9, HCT116 bCat-KO 82.4, PTEN del growth 85.9 and H69AR growth 86K 36.0*.
CCOc1ccc2nc(NC(=O)CS(=O)(=O)c3ccc(C)cc3)sc2c1 was read as HUVEC prolif 384 66.3, Lung fibro prol 85.3, HCT116 bCat-KO 73.4, PTEN del growth 79.6 and H69AR growth 86K 2.2*.
For C=CCn1c(SCC(=O)Nc2ccccc2OC)nnc1-c1ccco1 the results were HUVEC prolif 384 83.8, Lung fibro prol 91.3, HCT116 bCat-KO 69.2, PTEN del growth 71.2 and H69AR growth 86K 87.4.
For COc1cc(C)nc(NCc2ccccc2)n1 the results were HUVEC prolif 384 99.2, Lung fibro prol 91.2, HCT116 bCat-KO 97.2, PTEN del growth 99.6 and H69AR growth 86K 91.8.
For Nc1cc(=O)[nH]c(SCc2nc3ccccc3n2Cc2ccccc2)n1 the results were HUVEC prolif 384 95.6, Lung fibro prol 103.7, HCT116 bCat-KO 89.2, PTEN del growth 84.3 and H69AR growth 86K 90.5.
Screening O=c1cc(O)c2c(=O)n(-c3ccccc3)c3c(c2o1)CCCCC3 returned HCT116 bCat-KO 89.6 and PTEN del growth 93.6.
Cc1ccc(-c2nnc(SCC(=O)Nc3ccccc3N3CCOCC3)o2)cc1 was read as HUVEC prolif 384 106.1, Lung fibro prol 96.3, HCT116 bCat-KO 96.9, PTEN del growth 93.1 and H69AR growth 86K 94.7.
